We go through five molecules from article PMC3920952 (Cell Death & Disease, 2013).

Data set [1] concerns Jurkat cells. Kind of data set: Cell death by propidium iodide staining and flow cytometry. It counts as cell-based. Conditions: 15 μM, 18 h, 0.5% FBS; mean of three independent experiments. Summed up: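 Cells seeded at 4×10^5/ml in medium with 0.5% FBS and exposed for 18 h to TAT-fused truncated test peptides (15 μM) or TAT alone. Cells were washed in PBS and resuspended in PI solution (50 μg/ml PI, 0.1% sodium citrate, 0.1% Triton X-100). Flow cytometry gave the sub-G1 fraction. Mean ± S.D. of three independent experiments; two-tailed Student's t-test versus TAT.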

The test system of data set [2] is Jurkat cells. Kind of data set: ATP-based cell viability assay. The essentials: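 Jurkat cells (RPMI, 10% FBS, 1.5 mmol/l L-glutamine) seeded in half-surface 96-well plates. Treated overnight/18 h with test peptide, TAT-only peptide or vehicle under low serum (0.5–5% FBS). Single-concentration runs used 15 μM. ATP measured by CellTiter-Glo luminescence and expressed as % of vehicle-treated control. Single-concentration values are mean ± S.D. of four independent experiments.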

Data set [3] deals with K562 cells. Kind of data set: Trypan blue exclusion assay. The note with it: 20 μM, 15-min treatment. It counts as cell-based. Summed up:
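K562 cells were exposed to 20 μM test peptide or TAT in medium with 0.5% FBS, either over a time course (minutes) or for 18 h. Cells in suspension were mixed 1:1 with 0.4% Trypan blue. Viable (dye-negative) cells were counted on an automated cell counter. Values are mean ± S.D.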

Data set [4] deals with Jurkat cells. In words: Trypan blue exclusion assay. It counts as cell-based. Summed up: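 Jurkat cells cultured in 96-well plates and treated with TAT or test peptide overnight (10–15 μM range). In the caspase-inhibitor arm, cells were preincubated 30 min with zVAD-fmk or vehicle, then treated 17 h (TAT 10 μM). Suspended cells were mixed 1:1 with 0.4% Trypan blue, and viable cells were counted on a TC10 automated counter.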

The nature of data set [5]: Particle size by dynamic light scattering. It counts as physicochemical. Conditions: PBS pH 7.4, 25 °C. The essentials:
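Test peptide at 60 μM in PBS, pH 7.4, at 25 °C was filtered and degassed, then scanned in a 1-mm path quartz cuvette. 90° light scattering was recorded for 3 min. Particle radius was derived by CONTIN analysis of the DLS data.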

A short description of data set [6]: Tolerability in xenograft-bearing mice. The data set is classed as in vivo, nu/nu mice. Conditions: mice treated for 18 days, 2.0 and 8.0 mg/kg daily i.p. Summed up:
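HCT116 cells (1×10^6) injected s.c. into the right flank of 7–8-week-old female nu/nu mice. After 1 week, mice were randomized into four groups of eight. Groups received daily i.p. test peptide (2.0 or 8.0 mg/kg) or TAT (1.3 or 5.3 mg/kg) for 18 days. Body weight was monitored. Liver, brain, heart, lung and spleen sections were assessed by H&E staining.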

As for CTADMS [killerFLIP-C], in data set [1], the “cell death (PI staining)” value came out at 14.6%.
In the case of FALFCTSW [scrambled killerFLIP-E], in data set [2] (18 h, comparison with scrambled variant (Figure 4c), concentration not given), the “relative ATP levels compared with vehicle-treated cells” value is given as 12.7%.
With YGRKKRRQRRR [TAT, reference compound], the Trypan blue-negative cells in data set [3] stood at 83%; in data set [4] (20 μM, 15-min treatment) it was 75.2%. Also, the “cells excluding Trypan blue” value in data set [4] (10 μM TAT, 17 h, no zVAD-fmk) came out at 78%. Also, the “cell death (Trypan blue exclusion)” value in data set [4] (10 μM, 17 h) is recorded as “did not induce cell death”. The “self-assembly into micelles in aqueous solution (DLS)” value in data set [5] was “does not”.
On to YGRKKRRQRRRREADFFWSLCTADMS [killerFLIP], for which the “cell death, share of Jurkat cells (Trypan blue exclusion)” value in data set [4] (10–15 μM, overnight) was approximately 50%. Besides, the tolerability entry in data set [6] is on record as “generally well tolerated”. Also, in data set [2] (overnight treatment, various concentrations, low serum (0.5–5% FBS)), the “effect on cell viability (relative ATP levels)” value is reported as “concentration-dependent decrease in cell viability”.

B1: HGS-ETR2: agonistic anti-TRAIL-R2 antibody used as a positive control for apoptotic cell death (antibody, chains of the INN, looked up, V domains shown)
VH: EVQLVQSGGGVERPGGSLRLSCAASGFTFDDYGMSWVRQAPGKGLEWVSGINWNGGSTGYADSVKGRVTISRDNAKNSLYLQMNSLRAEDTAVYYCAKILGAGRGWYFDLWGKGTTVTVSS
VL: SSELTQDPAVSVALGQTVRITCQGDSLRSYYASWYQQKPGQAPVLVIYGKNNRPSGIPDRFSGSSSGNTASLTITGAQAEDEADYYCNSRDSSGNHVVFGGGTKLTVL
Consider B1, for which the Trypan blue-negative cells in data set [4] (HGS-ETR2 1 μg/ml, 17 h, after 30 min pre-treatment with 20 μM zVAD-fmk) is given as 70%; in data set [4] (HGS-ETR2 1 μg/ml, 17 h, no zVAD-fmk) it was 11%.
